UPR CHOP act: activators of apoptotic arm of unfolded protein response (CHOP) | CHO-CHOP luciferase reporter, UPR activation, luminescence; percent of tunicamycin response over DMSO baseline | activation, % at 10 µM | AID 449763 | hit rate 0.34% among 330,000;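 active = at 10 µM dose, activation of 40% or more, normalized to positive control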
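Evaluation: % reporter activation, DMSO baseline versus tunicamycin full activation; System: CHO-CHOP luciferase reporter cell line; Input: 500 cells/well; Incubation: 6 h compound treatment, 37 °C; Measured by: Steady-Glo luciferase luminescence; Dosing: one dose, 10 µM in 0.5% DMSO; Buffer or medium: F12 medium, 10% FBS; Benchmarks: positive tunicamycin 10 µg/mL, negative DMSO alone.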
XBP1 UPR activ: adaptive UPR (XBP1) activation; AID 463104; activation, % at 20 µM; CHO-XBP1 luciferase reporter, IRE1-XBP1 UPR activation, luminescence; percent of tunicamycin response, DMSO as zero; hit rate 0.33% among 330,000;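 active = versus positive control, 20 µM dose yields 30% or more activation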
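Test system: CHO-XBP1 luciferase reporter cells | Buffer or medium: Serum-containing F12 medium, 10% FBS | Schedule: 6 h compound exposure at 37 °C, 5% CO2 | Detection: Steady-Glo luciferase glow luminescence, 10 min after reagent addition | Read-out basis: Activation, % of tunicamycin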
CHOP inhibitor: CHOP inhibition in unfolded protein response; CHO-K1 CHOP-promoter luciferase, tunicamycin-induced, 15-18 h; inhibition, % at 10 µM; hit rate 3.8% among 220,000; AID 2732;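 active = compounds that reduced the stress-induced luciferase reporter signal by more than about 70% of percent inhibition, limit read from the data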
FXN GAA850 act: increases GAA850 frataxin promoter reporter activity. HEK293 lucGAA850 FXN promoter luciferase reporter, 24 h; percent of 10 µM SAHA response. hit rate 0.56% among 360,000. activation, % at 6 µM;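 active = activation above the average of all compounds screened plus 3 SD, cutoff fixed separately per campaign, cut at about 7.5% in these data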
CHOP UPR conf: apoptotic UPR (CHOP) activation, confirmed; hit rate 64% among 1,000; activation, % at 10 µM; shares compounds with UPR CHOP act; CHO-CHOP cells, CHOP-luciferase reporter luminescence; percent of tunicamycin response, DMSO as zero; in the data active = activation above about 33%
Large screens that a line does not name were inactive (follow-up assays come after a bar, where shown). The entries come from a sample that favours hits as a whole.

CC(C)CC1C(=O)N(Cc2cn(Cc3ccco3)nn2)CCS(=O)(=O)N1Cc1ccc(-c2cccc(N(C)C)c2)cc1 (configuration not stated)	none (no result: UPR CHOP act, XBP1 UPR activ, CHOP inhibitor)
O=c1[nH]c(/C(Cl)=C/c2cccc(C(F)(F)F)c2)nc2cc(Cl)ccc12	none
COc1ccc(OC)c2sc(N(CCN(C)C)C(=O)/C=C/c3cccs3)nc12	UPR CHOP act 67 (no result: CHOP inhibitor) | CHOP UPR conf inactive
Cc1ccc(S(=O)(=O)N(C(=O)c2ccncc2)c2ccc(OC(=O)c3ccncc3)c3ccccc23)c(C)c1	UPR CHOP act 58.7 | CHOP UPR conf 113.2
COc1ccc(-c2ccc(-c3nc4c(c(=O)[nH]c(=O)n4Cc4ccccc4)n3C)o2)c([N+](=O)[O-])c1	UPR CHOP act 59.2, CHOP inhibitor 90.2 | CHOP UPR conf 40.9
Cc1ccc(C(=O)NC(C#N)=C(Cl)Cl)cc1	UPR CHOP act 135.7, CHOP inhibitor 80.2 (no result: FXN GAA850 act) | CHOP UPR conf 44.6
O=C(CCn1c(=O)[nH]c2ccccc2c1=O)N1CCN(c2cccc(C(F)(F)F)c2)CC1	none
O=C(/C(=C/c1ccc(Cl)cc1)c1nc2ccccc2[nH]1)c1cccs1	UPR CHOP act 86.7 | CHOP UPR conf 84.6
C=C(C)c1cccc(C(C)(C)NC(=O)Nc2ccc(C)cn2)c1	none
CCCS(=O)(=O)Nc1ccc(Nc2c3ccccc3nc3ccccc23)c(OC)c1	none (no result: UPR CHOP act, XBP1 UPR activ, CHOP inhibitor)
Cc1ccc(C2=NN(C(=O)CCl)C(c3cccs3)C2)o1 (configuration not stated)	UPR CHOP act 41.4, CHOP inhibitor 84.1 | CHOP UPR conf inactive
C[C@H](O)[C@@H]1C(=O)N2CCc3ccc(-c4ccccc4)cc3[C@@H]2C[C@@H]1N(C)C(=O)c1ccco1	none (no result: UPR CHOP act, XBP1 UPR activ, CHOP inhibitor)
CC(=O)Nc1ccc2c(c1)CCc1ccccc1-2	none (no result: CHOP inhibitor)
CC(C)=CCc1c(O)ccc2c1OC(c1ccc(O)c(O)c1)CC2=O (configuration not stated)	UPR CHOP act 68.7 | CHOP UPR conf inactive
Nc1ncnc(N)c1NC(=O)c1ccc(OCc2ccccc2)cc1	none (no result: UPR CHOP act, XBP1 UPR activ, CHOP inhibitor)
COc1cc(NC(=O)CSc2nnc3ccccn23)cc(OC)c1	none (no result: CHOP inhibitor)
COc1ccc(C(=O)NCCCC2CCCC2)cc1OC1CCN(C(C)C)CC1	none (no result: UPR CHOP act, XBP1 UPR activ, CHOP inhibitor)
O=C(Nc1cccc(S(=O)(=O)N2CCCCC2)c1)c1ccc([N+](=O)[O-])o1	UPR CHOP act 54.9 | CHOP UPR conf 38.5
O=C(CN1C(=O)S/C(=C\c2ccc(Cl)cc2)C1=O)NC1C=CS(=O)(=O)C1 (configuration not stated)	none (no result: CHOP inhibitor)
Cc1cc(C)nc(Sc2ncnc(N)c2[N+](=O)[O-])n1	UPR CHOP act 94.6, CHOP inhibitor 101.7 | CHOP UPR conf inactive
CCc1nc2ccc(C(=O)N3CCN(S(=O)(=O)CC)CC3)cn2c1N(CC)CCOC	none (no result: UPR CHOP act, XBP1 UPR activ, CHOP inhibitor)
O=C1C=C(N2CCCCC2)c2ccccc2C1=O	UPR CHOP act 76.2 (no result: CHOP inhibitor) | CHOP UPR conf inactive
Nc1ccc(S(=O)(=O)Nc2nc(-c3ccccc3)cc(-c3ccccc3O)n2)cc1	none (no result: UPR CHOP act, XBP1 UPR activ, CHOP inhibitor)
COc1ccc(C(O)c2nc(-c3ccc4ccccc4c3)cs2)cc1 (configuration not stated)	none (no result: UPR CHOP act, XBP1 UPR activ, CHOP inhibitor)
CCCCC(=O)N(C)c1c(C)nc2ccc(C(=O)Nc3cccc(OC)c3)cn12	none (no result: UPR CHOP act, XBP1 UPR activ, CHOP inhibitor)
O=c1oc(CCCO)cc2ccc(Br)cc12	none (no result: CHOP inhibitor)
O=C(/C=C/c1ccc([N+](=O)[O-])cc1)/C=C/c1ccco1	UPR CHOP act 56.6 (no result: CHOP inhibitor) | CHOP UPR conf 108.4
Oc1ccc(/C=N/Nc2nccnc2Cl)cc1	none
CCOC(=O)c1ccc(NC2=CC(=O)C(=O)c3ccccc32)cc1	UPR CHOP act 65.0 | CHOP UPR conf inactive
CCc1c(C)sc(NC(=O)c2cccs2)c1C#N	UPR CHOP act 50 | CHOP UPR conf inactive
CCOC(=O)c1c(NC(=O)c2ccno2)c2cc([N+](=O)[O-])ccc2n1C	none
COCCN1CSC(=S)N(Cc2ccco2)C1	UPR CHOP act 90.8 | CHOP UPR conf 53.0
C=CCn1nc([N+](=O)[O-])nc1Sc1cccc2cccnc12	UPR CHOP act 168.0, CHOP inhibitor 88.3 | CHOP UPR conf 230.4
COCCNC(=O)C1CCCN(C(=O)c2ccnc(Cl)c2)CC1 (configuration not stated)	none (no result: UPR CHOP act, XBP1 UPR activ, CHOP inhibitor)
CC12CCC3C(CCC4CC(O)CCC43C)C1CC(=O)C2 (configuration not stated)	none (no result: UPR CHOP act, XBP1 UPR activ, CHOP inhibitor)
Cc1ccc(C(=O)NCC(=O)OCC(=O)Nc2ncc(C(F)(F)F)cc2Cl)cc1	none
CN1OC[C@@H]2CN(Cc3ccccc3)[C@H](c3cccc(-c4ccccc4)c3)C[C@@H]21	none (no result: UPR CHOP act, XBP1 UPR activ, CHOP inhibitor)
COc1ccc(/C=C/C(=O)c2ccc([N+](=O)[O-])o2)cc1OC	UPR CHOP act 82 (no result: CHOP inhibitor, FXN GAA850 act) | CHOP UPR conf inactive
C[C@@H]1CN([C@H](C)CO)C(=O)CCCn2nncc2CO[C@@H]1CN(C)S(=O)(=O)c1cccs1	none (no result: UPR CHOP act, XBP1 UPR activ, CHOP inhibitor)
O=C(Nc1ccc(S(=O)(=O)NC2=NCCCCC2)cc1)c1ccc(Cl)c([N+](=O)[O-])c1	none (no result: CHOP inhibitor)
CN(C)C(=S)N=Nc1[nH]c2ccccc2c1O	UPR CHOP act 465.7 (no result: FXN GAA850 act) | CHOP UPR conf 341.1
CC(C)(C)N1C(=O)[C@H]2[C@@H](c3ccc(Br)cc3)N3C(=O)N(c4cccc(F)c4)C(=O)[C@@]3(Cc3ccccc3)[C@H]2C1=O	none (no result: CHOP inhibitor)
COc1ccc(N=Nc2ccc(O)c3ncccc23)cc1	UPR CHOP act 153 | CHOP UPR conf 148
O=C(NCc1ccc(C(F)(F)F)cc1)c1ccc(-c2cccnc2)c2ccoc12	none (no result: UPR CHOP act, XBP1 UPR activ, CHOP inhibitor)
CC(C)C(=O)N1CCN(c2ccc(NC(=O)c3ccc([N+](=O)[O-])o3)cc2)CC1	UPR CHOP act 108.1 | CHOP UPR conf 71.3
O=C(CSc1nc2ccsc2c(=O)n1CC1CCC(C(=O)O)CC1)c1ccc(F)cc1 (configuration not stated)	none
COc1ccc(C2OC34CCCCC3C(C#N)(C#N)C2(C#N)C(=N)O4)cc1 (configuration not stated)	UPR CHOP act 54 | CHOP UPR conf 35
Cc1cccc(-c2nnc3n2N=C(c2ccc(Br)cc2)CS3)c1	none (no result: CHOP inhibitor, FXN GAA850 act)
CCOc1ccc2nc(SC3CC(=O)N(c4ccc(OC)cc4)C3=O)sc2c1 (configuration not stated)	UPR CHOP act 45 | CHOP UPR conf inactive
COC(=O)c1c(C)[nH]c(C(=O)OC(C)C(=O)NC2CCCCC2C)c1C (configuration not stated)	none (no result: UPR CHOP act, XBP1 UPR activ, CHOP inhibitor)
COc1cccc(-c2nc(CS(=O)CC(=O)NCc3ccccc3)c(C)o2)c1 (configuration not stated)	UPR CHOP act 69 | CHOP UPR conf inactive
N=C1/C(=C/c2cccn2-c2ccc([N+](=O)[O-])cc2)C(=O)N=C2SC=CN12	UPR CHOP act 54 | CHOP UPR conf inactive
C=CCN=c1scc(-c2ccco2)n1/N=C/c1ccc(O)c(O)c1O	UPR CHOP act 161.1 | CHOP UPR conf 63.5
COc1cccc(-c2ccc3c(c2)O[C@H](CN(C)C(=O)c2ccccc2F)[C@H](C)CN([C@H](C)CO)S3(=O)=O)c1	none (no result: UPR CHOP act, XBP1 UPR activ, CHOP inhibitor)
COc1ccc(/C=C/c2ccc3cccc(O)c3n2)c(OC)c1OC	UPR CHOP act 135.3, FXN GAA850 act 8.9 (no result: CHOP inhibitor) | CHOP UPR conf inactive
Cc1ccc(NC(=O)c2ccc([N+](=O)[O-])o2)cc1S(=O)(=O)N1CCOCC1	UPR CHOP act 82.4 | CHOP UPR conf 39.6
N#CC12COC3(CCCCC3C1(C#N)C#N)OC2=N (configuration not stated)	UPR CHOP act 46 | CHOP UPR conf 43
O=C(NC1CCN(Cc2ccccc2)CC1)c1ccc(CS(=O)c2ccccc2Cl)o1 (configuration not stated)	none (no result: UPR CHOP act, XBP1 UPR activ, CHOP inhibitor)

Screening results: PubChem, several laboratories
